Legend:
[1] = target: T1, Mitogen-activated protein kinase 13 (Homo sapiens, UniProt O15264); experiment: Inhibition of p38delta
T1 sequence (O15264 whole entry): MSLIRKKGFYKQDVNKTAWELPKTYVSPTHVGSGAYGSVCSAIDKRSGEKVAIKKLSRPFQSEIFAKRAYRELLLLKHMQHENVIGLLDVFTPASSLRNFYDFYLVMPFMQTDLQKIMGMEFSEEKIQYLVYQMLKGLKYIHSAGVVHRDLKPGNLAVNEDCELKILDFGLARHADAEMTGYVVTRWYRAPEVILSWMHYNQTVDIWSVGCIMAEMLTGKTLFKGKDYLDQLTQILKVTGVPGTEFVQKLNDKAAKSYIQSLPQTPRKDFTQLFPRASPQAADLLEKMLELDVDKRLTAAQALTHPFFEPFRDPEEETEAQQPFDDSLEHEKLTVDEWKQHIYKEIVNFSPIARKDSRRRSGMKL

[2] = AUC (0 to infinity) in Sprague-Dawley rat at 2 mg/kg, po; type: ADME, organism-based; set-up: time infinity, dose 2 mg/kg, route oral; settings: plasma
[3] = target: T2, RAF proto-oncogene serine/threonine-protein kinase (Homo sapiens, UniProt P04049); experiment: Inhibition of RAF1 at 1 uM relative to control
Rattus norvegicus [4] = experiment: Inhibition of MAPKAP2 phosphorylation in porcine type 2 collagen-induced arthritis Lewis rat ankles at 0.01 to 1 mg/kg, po by Western blotting; type: functional; settings: dose mg/kg 0.01-1
How it was run: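 Oral dosing once daily for 7 days in collagen-induced arthritic Lewis rats, vehicle 15% HPBCD, 1% HPMC, 1% Pluronic F68, pH 2.2. Ankles (n = 2/group) frozen at sacrifice, pulverized and lysed; 15 μg protein per lane for Western blot with phospho-MK2 antibody. Signal normalized to Akt and expressed as percent of vehicle-treated arthritic control.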

[5] = Trough plasma concentration in porcine type 2 collagen-induced arthritis Lewis rat model at 0.01 to 1 mg/kg, po after 24 hrs; type: ADME, organism-based; set-up: dose 0.01-1 mg/kg, route oral
Cytochrome P450 1A2 = target: T3, Cytochrome P450 1A2 (Homo sapiens, UniProt P05177); experiment: Induction of CYP1A2 in human hepatocytes at 25 uM; type: ADME, cell-based, Hepatocyte
T3 sequence (P05177 whole entry): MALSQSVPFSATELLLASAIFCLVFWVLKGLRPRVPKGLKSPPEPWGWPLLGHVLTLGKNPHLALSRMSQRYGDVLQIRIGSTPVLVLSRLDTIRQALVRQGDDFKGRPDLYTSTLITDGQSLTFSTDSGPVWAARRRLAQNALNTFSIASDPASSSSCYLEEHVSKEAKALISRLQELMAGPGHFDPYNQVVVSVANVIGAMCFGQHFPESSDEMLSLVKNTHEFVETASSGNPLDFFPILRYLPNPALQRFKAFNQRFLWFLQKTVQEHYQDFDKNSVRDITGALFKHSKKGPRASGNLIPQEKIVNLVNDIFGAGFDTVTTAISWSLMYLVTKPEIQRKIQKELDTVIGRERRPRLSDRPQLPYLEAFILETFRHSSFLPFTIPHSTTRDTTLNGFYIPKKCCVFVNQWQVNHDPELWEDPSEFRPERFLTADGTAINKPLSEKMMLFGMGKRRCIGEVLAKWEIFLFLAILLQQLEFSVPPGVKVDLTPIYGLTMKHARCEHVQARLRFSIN

in vitro = settings: human, Caco-2
Cytochrome P450 2D6 = Cytochrome P450 2D6 (Homo sapiens, UniProt P10635); experiment: Inhibition of CYP2D6 in human liver microsomes; type: ADME, Microsome
[6] = Plasma protein binding in rat by ultrafiltration method; type: ADME, cell-free; settings: read-out: PPB (converted)
[7] = Cmax in porcine type 2 collagen-induced arthritis Lewis rat model at 0.01 to 1 mg/kg, po; type: ADME, organism-based; set-up: dose 0.01-1 mg/kg, route oral; settings: in vivo
[8] = target: Mitogen-activated protein kinase 11 (Homo sapiens, UniProt Q15759); experiment: Binding affinity to p38beta
[9] = target: T2, RAF proto-oncogene serine/threonine-protein kinase; experiment: Binding affinity to RAF1
[10] = target: Mitogen-activated protein kinase 14 (Homo sapiens, UniProt Q16539); experiment: Inhibition of p38alpha at 1 uM relative to control
Cytochrome P450 2B6 = target: T4, Cytochrome P450 2B6 (Homo sapiens, UniProt P20813); experiment: Induction of CYP2B6 in human hepatocytes at 25 uM; type: ADME, cell-based, Hepatocyte
T4 sequence (P20813 whole entry): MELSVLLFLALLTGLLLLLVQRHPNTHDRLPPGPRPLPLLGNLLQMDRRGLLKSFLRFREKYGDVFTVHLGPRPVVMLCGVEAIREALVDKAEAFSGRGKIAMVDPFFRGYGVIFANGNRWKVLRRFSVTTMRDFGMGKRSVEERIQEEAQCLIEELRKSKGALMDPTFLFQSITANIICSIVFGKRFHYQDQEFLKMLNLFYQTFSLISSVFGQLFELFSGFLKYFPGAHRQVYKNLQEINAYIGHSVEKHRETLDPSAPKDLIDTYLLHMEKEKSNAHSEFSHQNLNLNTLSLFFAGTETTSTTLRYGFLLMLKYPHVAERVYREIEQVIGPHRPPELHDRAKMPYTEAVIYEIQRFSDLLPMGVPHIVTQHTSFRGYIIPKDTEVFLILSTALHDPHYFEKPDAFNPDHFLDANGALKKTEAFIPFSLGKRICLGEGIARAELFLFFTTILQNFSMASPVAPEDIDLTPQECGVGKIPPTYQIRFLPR

V79 = experiment: Genotoxicity in Chinese hamster V79 cells by micronucleus test; type: toxicity, cell-based, Cricetulus griseus
[11] = target: T5, Mitogen-activated protein kinase 12 (Homo sapiens, UniProt P53778); experiment: Inhibition of p38-gamma
T5 sequence (P53778 whole entry): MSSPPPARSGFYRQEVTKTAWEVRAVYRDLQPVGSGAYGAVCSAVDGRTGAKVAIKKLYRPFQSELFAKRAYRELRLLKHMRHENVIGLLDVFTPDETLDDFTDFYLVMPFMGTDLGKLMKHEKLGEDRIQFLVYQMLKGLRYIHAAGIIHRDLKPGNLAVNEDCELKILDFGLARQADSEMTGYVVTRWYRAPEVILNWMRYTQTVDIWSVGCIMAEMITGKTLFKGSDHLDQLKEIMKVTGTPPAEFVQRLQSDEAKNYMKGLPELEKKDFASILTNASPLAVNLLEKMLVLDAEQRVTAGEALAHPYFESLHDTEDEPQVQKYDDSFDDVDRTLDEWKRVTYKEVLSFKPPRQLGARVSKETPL

Cytochrome P450 3A4 = Cytochrome P450 3A4 (Homo sapiens, UniProt P08684); experiment: Inhibition of CYP3A4 in human liver microsomes; type: ADME, Microsome
[12] = Oral bioavailability in Sprague-Dawley rat at 2 mg/kg; type: ADME, organism-based; settings: in vivo
Rattus norvegicus [13] = experiment: Antiarthritic activity against porcine type 2 collagen-induced arthritis in po dosed Lewis rat model assessed as reduction of paw swelling administered qd for 7 days relative to control; type: functional
How it was run: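 Arthritis induced by intradermal porcine type II collagen emulsified 1:1 in incomplete Freund's adjuvant; rats grouped at disease onset (day 0, 10-12 days after immunization). Oral dosing once daily for 7 days in vehicle 15% HPBCD, 1% HPMC, 1% Pluronic F68, pH 2.2.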

[14] = Volume of distribution at steady state in Sprague-Dawley rat at 2 mg/kg, iv; type: ADME, organism-based; set-up: dose 2 mg/kg, route intravenous; settings: in vivo, read-out: Vdss

T2 sequence (P04049 whole entry): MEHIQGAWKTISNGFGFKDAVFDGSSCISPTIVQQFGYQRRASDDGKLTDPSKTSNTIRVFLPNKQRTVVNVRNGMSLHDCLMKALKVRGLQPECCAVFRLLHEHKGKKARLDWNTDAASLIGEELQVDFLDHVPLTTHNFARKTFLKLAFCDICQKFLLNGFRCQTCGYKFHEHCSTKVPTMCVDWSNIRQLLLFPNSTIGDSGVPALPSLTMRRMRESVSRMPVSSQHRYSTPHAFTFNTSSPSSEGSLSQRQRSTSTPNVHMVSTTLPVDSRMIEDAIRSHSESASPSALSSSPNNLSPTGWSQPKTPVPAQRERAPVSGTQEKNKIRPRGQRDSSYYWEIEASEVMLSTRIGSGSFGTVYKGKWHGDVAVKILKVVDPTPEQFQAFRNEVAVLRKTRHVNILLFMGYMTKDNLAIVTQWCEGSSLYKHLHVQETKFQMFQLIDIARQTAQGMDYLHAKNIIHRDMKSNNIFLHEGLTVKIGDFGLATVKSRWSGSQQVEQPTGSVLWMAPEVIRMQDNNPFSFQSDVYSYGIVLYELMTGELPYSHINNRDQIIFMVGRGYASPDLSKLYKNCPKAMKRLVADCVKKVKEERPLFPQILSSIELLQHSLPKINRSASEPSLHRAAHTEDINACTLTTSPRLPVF
Mitogen-activated protein kinase 11, sequence (Q15759 whole entry): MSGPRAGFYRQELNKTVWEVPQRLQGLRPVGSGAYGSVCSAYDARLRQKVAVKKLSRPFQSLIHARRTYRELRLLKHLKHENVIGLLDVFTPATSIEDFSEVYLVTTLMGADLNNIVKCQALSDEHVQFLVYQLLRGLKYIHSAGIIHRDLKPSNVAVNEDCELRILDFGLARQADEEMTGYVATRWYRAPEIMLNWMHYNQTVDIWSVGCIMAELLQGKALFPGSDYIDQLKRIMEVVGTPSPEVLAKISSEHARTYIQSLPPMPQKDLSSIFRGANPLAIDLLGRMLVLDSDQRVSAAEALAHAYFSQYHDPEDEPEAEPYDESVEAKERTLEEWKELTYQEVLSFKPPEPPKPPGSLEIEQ
Cytochrome P450 2D6, sequence (P10635 whole entry): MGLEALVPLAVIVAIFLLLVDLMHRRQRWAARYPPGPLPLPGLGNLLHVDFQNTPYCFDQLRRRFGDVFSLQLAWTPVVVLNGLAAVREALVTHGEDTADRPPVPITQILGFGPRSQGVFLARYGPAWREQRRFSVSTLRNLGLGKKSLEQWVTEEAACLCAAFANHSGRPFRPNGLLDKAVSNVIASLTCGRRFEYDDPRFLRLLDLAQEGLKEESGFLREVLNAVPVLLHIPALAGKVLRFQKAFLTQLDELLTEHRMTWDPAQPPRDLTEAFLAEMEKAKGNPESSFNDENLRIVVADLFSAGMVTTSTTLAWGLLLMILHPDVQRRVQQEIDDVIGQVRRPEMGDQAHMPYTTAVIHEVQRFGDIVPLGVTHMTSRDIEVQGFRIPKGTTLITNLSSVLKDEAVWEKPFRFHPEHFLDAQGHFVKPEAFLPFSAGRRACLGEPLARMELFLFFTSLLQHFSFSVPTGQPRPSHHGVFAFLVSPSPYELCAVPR
Mitogen-activated protein kinase 14, sequence (Q16539 whole entry): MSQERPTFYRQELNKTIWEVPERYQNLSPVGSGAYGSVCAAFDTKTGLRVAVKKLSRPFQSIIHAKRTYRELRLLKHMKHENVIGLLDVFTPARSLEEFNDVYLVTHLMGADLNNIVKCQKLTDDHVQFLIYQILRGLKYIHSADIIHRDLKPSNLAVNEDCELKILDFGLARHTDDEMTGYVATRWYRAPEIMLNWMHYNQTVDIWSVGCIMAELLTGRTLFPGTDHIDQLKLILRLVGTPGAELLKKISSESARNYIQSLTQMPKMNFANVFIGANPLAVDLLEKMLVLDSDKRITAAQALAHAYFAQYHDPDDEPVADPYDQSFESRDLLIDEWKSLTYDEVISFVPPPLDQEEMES
Cytochrome P450 3A4, sequence (P08684 whole entry): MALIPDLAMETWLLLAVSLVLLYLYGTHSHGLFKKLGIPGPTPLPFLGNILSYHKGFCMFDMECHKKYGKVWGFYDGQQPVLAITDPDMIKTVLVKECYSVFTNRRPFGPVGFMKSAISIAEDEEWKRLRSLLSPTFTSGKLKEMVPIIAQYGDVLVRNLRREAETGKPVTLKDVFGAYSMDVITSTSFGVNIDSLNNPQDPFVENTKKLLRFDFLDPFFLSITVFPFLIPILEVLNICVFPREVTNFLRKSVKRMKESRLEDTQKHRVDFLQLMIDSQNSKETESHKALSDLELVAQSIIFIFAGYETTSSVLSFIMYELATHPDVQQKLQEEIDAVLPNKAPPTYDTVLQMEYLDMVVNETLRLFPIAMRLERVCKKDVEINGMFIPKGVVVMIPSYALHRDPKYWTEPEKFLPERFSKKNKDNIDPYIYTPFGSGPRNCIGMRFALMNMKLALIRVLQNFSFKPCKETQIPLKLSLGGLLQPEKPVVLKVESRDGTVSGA

Cc1ccc(C(=O)NC2CC2)cc1-c1cc2cnn(-c3c(F)cccc3F)c2n(C)c1=O
Ki [1]: 2.1 µM | AUC(0-inf) [2]: 3.99 µg·h/mL | inhibition [3]: < 50% | ED50 (Rattus norvegicus [4]): ≤ 0.01 mg/kg | concentration at 24 h [5]: 4.4 nM | Activity (Cytochrome P450 1A2): Not Active | Papp B→A (in vitro): 270 nm/s | IC50 (Cytochrome P450 2D6): > 25 µM | fraction unbound [6]: 0.087 | Cmax [7]: 11 nM | Kd [8]: 0.00067 µM | Kd [9]: 1.1 µM | inhibition [10]: < 50% | Activity (Cytochrome P450 2B6): Not Active | Activity (V79): Non-toxic | Ki [11]: 3.5 µM | IC50 (Cytochrome P450 3A4): > 25 µM | bioavailability [12]: 43% | Activity (Rattus norvegicus [13]): Dose-dependent effect | ED50 (Rattus norvegicus [13]; 168 h): ≤ 0.01 mg/kg | Vd [14]: 0.837 L/kg
